# Experimental data reported in ChEMBL document CHEMBL3045605, “Synthesis and anticancer evaluation of novel 3,5-diaryl-thiazolo[4,5-d]pyrimidin-2-one derivatives” (2013).
# Columns and labels:
# Assay type in all cases: functional
# [1] = tested on: ACHN; experiment: Anticancer activity against Homo sapiens (human) ACHN cells assessed as cell growth at 10 uM by SRB assay; conditions: read-out: Activity
# How it was run: (§1)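 NCI 60-cell human tumour panel (nine cancer types) screened at one concentration, 10−5 M. Cell growth estimated by sulforhodamine B protein staining and reported as percent growth of treated cells relative to untreated controls.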
# [2] = tested on: A498; experiment: Anticancer activity against Homo sapiens (human) A498 cells by SRB assay
# How it was run: (§2)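 NCI 60-line panel, five tenfold dilutions from 10−4 to 10−8 M, growth read by sulforhodamine B staining against untreated controls. From the dose–response per line: GI50 (molar concentration giving half growth inhibition), TGI (molar concentration giving total growth inhibition, cytostatic) and LC50 (molar concentration killing 50% of initial cells, cytotoxic).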
# [3] = tested on: KM12; experiment: Anticancer activity against Homo sapiens (human) KM12 cells assessed as cell growth at 10 uM by SRB assay; conditions: read-out: Activity; how it was run: as §1
# [4] = tested on: MDA-MB-435; experiment: Anticancer activity against Homo sapiens (human) MDA-MB-435 cells assessed as cell growth at 10 uM by SRB assay; conditions: read-out: Activity
# How it was run: (§3)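 Single-dose screen in the NCI 60-human-tumour-cell-line panel (nine cancer types) at 10−5 M. Cell growth was estimated by sulforhodamine B protein staining and reported as percent growth of treated cells relative to untreated controls.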
# [5] = tested on: SK-OV-3; experiment: Anticancer activity against Homo sapiens (human) SKOV3 cells assessed as cell growth at 10 uM by SRB assay; conditions: read-out: Activity; how it was run: as §3
# [6] = Anticancer activity against Homo sapiens (human) NCI-322M cells assessed as cell growth at 10 uM by SRB assay; conditions: read-out: Activity; how it was run: as §3
# [7] = tested on: EKVX; experiment: Anticancer activity against Homo sapiens (human) EKVX cells by SRB assay; how it was run: as §2
# [8] = tested on: IGROV-1; experiment: Anticancer activity against Homo sapiens (human) IGROV1 cells assessed as cell growth at 10 uM by SRB assay; conditions: read-out: Activity; how it was run: as §1
# [9] = tested on: OVCAR-3; experiment: Anticancer activity against Homo sapiens (human) OVCAR3 cells assessed as cell growth at 10 uM by SRB assay; conditions: read-out: Activity; how it was run: as §3
# [10] = tested on: COLO 205; experiment: Anticancer activity against Homo sapiens (human) COLO205 cells by SRB assay; how it was run: as §2
# [11] = tested on: BT-549; experiment: Anticancer activity against Homo sapiens (human) BT549 cells assessed as cell growth at 10 uM by SRB assay; conditions: read-out: Activity; how it was run: as §1
# [12] = tested on: COLO 205; experiment: Anticancer activity against Homo sapiens (human) COLO205 cells assessed as cell growth at 10 uM by SRB assay; conditions: read-out: Activity; how it was run: as §1
# [13] = tested on: MCF7; experiment: Anticancer activity against Homo sapiens (human) MCF7 cells assessed as cell growth at 10 uM by SRB assay; conditions: read-out: Activity; how it was run: as §1
# [14] = tested on: SNB-75; experiment: Anticancer activity against Homo sapiens (human) SNB75 cells by SRB assay
# How it was run: (§4)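 Five-dose NCI 60-cell-line panel testing at tenfold dilutions from 10−4 to 10−8 M, with growth read by sulforhodamine B protein staining. For each cell line: GI50 is the molar concentration giving half growth inhibition; TGI is total growth inhibition (cytostatic); LC50 is the molar concentration killing 50% of the initial cells (cytotoxic).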
# [15] = tested on: UO-31; experiment: Anticancer activity against Homo sapiens (human) UO31 cells by SRB assay
# How it was run: (§5)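 NCI five-dose follow-up on the 60-line human tumour panel at tenfold dilutions from 10−4 to 10−8 M, with growth read by sulforhodamine B protein assay against untreated controls. For each cell line, GI50 (half growth inhibition), TGI (total growth inhibition) and LC50 (50% death of initial cells) are calculated as molar concentrations.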
# [16] = tested on: 786-0; experiment: Anticancer activity against Homo sapiens (human) 786-0 cells by SRB assay; how it was run: as §2
# [17] = tested on: OVCAR-8; experiment: Anticancer activity against Homo sapiens (human) OVCAR8 cells by SRB assay; how it was run: as §4
# [18] = tested on: HCT-116; experiment: Anticancer activity against Homo sapiens (human) HCT116 cells assessed as cell growth at 10 uM by SRB assay; conditions: read-out: Activity; how it was run: as §1
# [19] = tested on: SK-MEL-28; experiment: Anticancer activity against Homo sapiens (human) SK-MEL-28 cells assessed as cell growth at 10 uM by SRB assay; conditions: read-out: Activity; how it was run: as §3
# [20] = tested on: HCT-15; experiment: Anticancer activity against Homo sapiens (human) HCT15 cells assessed as cell growth at 10 uM by SRB assay; conditions: read-out: Activity; how it was run: as §1
# [21] = tested on: A549; experiment: Anticancer activity against Homo sapiens (human) A549/ATCC cells by SRB assay; how it was run: as §2
# [22] = tested on: 786-0; experiment: Anticancer activity against Homo sapiens (human) 786-0 cells assessed as cell growth at 10 uM by SRB assay; conditions: read-out: Activity; how it was run: as §1
# [23] = tested on: SK-MEL-2; experiment: Anticancer activity against Homo sapiens (human) SK-MEL-2 cells by SRB assay; how it was run: as §4
# [24] = tested on: Malme-3M; experiment: Anticancer activity against Homo sapiens (human) MALME-3M cells assessed as cell growth at 10 uM by SRB assay; conditions: read-out: Activity; how it was run: as §1
# [25] = tested on: SN12C; experiment: Anticancer activity against Homo sapiens (human) SN12C cells by SRB assay; how it was run: as §4
# [26] = tested on: NCI-H23; experiment: Anticancer activity against Homo sapiens (human) NCI-H23 cells by SRB assay; how it was run: as §4
# [27] = tested on: HCC 2998; experiment: Anticancer activity against Homo sapiens (human) HCC2998 cells assessed as cell growth at 10 uM by SRB assay; conditions: read-out: Activity; how it was run: as §1
# [28] = tested on: M14; experiment: Anticancer activity against Homo sapiens (human) M14 cells by SRB assay; how it was run: as §2
# [29] = tested on: SK-MEL-5; experiment: Anticancer activity against Homo sapiens (human) SK-MEL-5 cells assessed as cell growth at 10 uM by SRB assay; conditions: read-out: Activity; how it was run: as §3
# [30] = tested on: Malme-3M; experiment: Anticancer activity against Homo sapiens (human) MALME-3M cells by SRB assay; how it was run: as §2
# [31] = tested on: SW-620; experiment: Anticancer activity against Homo sapiens (human) SW620 cells by SRB assay; how it was run: as §5
# [32] = Anticancer activity against Homo sapiens (human) RPMI8266 cells by SRB assay; how it was run: as §4
# [33] = tested on: ACHN; experiment: Anticancer activity against Homo sapiens (human) ACHN cells by SRB assay; how it was run: as §2
# [34] = tested on: MDA-MB-468; experiment: Anticancer activity against Homo sapiens (human) MDA-MB-468 cells by SRB assay; how it was run: as §4
# [35] = tested on: MDA-MB-231; experiment: Anticancer activity against Homo sapiens (human) MDA-MB-231/ATCC cells assessed as cell growth at 10 uM by SRB assay; conditions: read-out: Activity; how it was run: as §1
# [36] = Anticancer activity against Homo sapiens (human) NCI-322M cells by SRB assay; how it was run: as §4
# [37] = tested on: LOX IMVI; experiment: Anticancer activity against Homo sapiens (human) LOXIMVI cells assessed as cell growth at 10 uM by SRB assay; conditions: read-out: Activity; how it was run: as §1
# [38] = tested on: UACC-62; experiment: Anticancer activity against Homo sapiens (human) UACC62 cells by SRB assay; how it was run: as §5
# [39] = tested on: A498; experiment: Anticancer activity against Homo sapiens (human) A498 cells assessed as cell growth at 10 uM by SRB assay; conditions: read-out: Activity; how it was run: as §1
# [40] = tested on: CCRF-CEM; experiment: Anticancer activity against Homo sapiens (human) CCRF-CEM cells by SRB assay; how it was run: as §2
smiles,measurement,setting,value
O=c1sc2c(Cl)nc(-c3ccccc3)nc2n1-c1ccccc1,growth at 10 µM,[1],42%
same,GI50,[2],3.47 µM
same,growth at 10 µM,[3],81%
same,growth at 10 µM,[4],26%
same,growth at 10 µM,[5],81%
same,growth at 10 µM,[6],62%
same,GI50,[7],25.7 µM
same,growth at 10 µM,[8],-65%
same,growth at 10 µM,[9],-41%
same,GI50,[10],11.2 µM
same,growth at 10 µM,[11],86%
same,growth at 10 µM,[12],52%
same,growth at 10 µM,[13],77%
same,GI50,[14],1.86 µM
same,CC50,[14]; read-out: pLC50 (the source's name) (converted),56.2 µM
same,TGI,[14]; read-out: pTGI (converted),13.8 µM
same,GI50,[15],1.32 µM
same,TGI,[15]; read-out: pTGI (converted),2.88 µM
same,GI50,[16],7.08 µM
same,TGI,[16]; read-out: pTGI (converted),56.2 µM
same,GI50,[17],2.04 µM
same,TGI,[17]; read-out: pTGI,43.7 µM
same,growth at 10 µM,[18],-53%
same,growth at 10 µM,[19],9%
same,growth at 10 µM,[20],28%
same,GI50,[21],43.7 µM
same,growth at 10 µM,[22],41%
same,GI50,[23],9.12 µM
same,TGI,[23]; read-out: pTGI,43.7 µM
same,growth at 10 µM,[24],62%
same,GI50,[25],7.41 µM
same,GI50,[26],3.63 µM
same,TGI,[26]; read-out: pTGI (converted),30.9 µM
same,growth at 10 µM,[27],90%
same,GI50,[28],3.8 µM
same,TGI,[28]; read-out: pTGI (converted),35.5 µM
same,growth at 10 µM,[29],60%
same,GI50,[30],14.8 µM
same,TGI,[30]; read-out: pTGI (converted),79.4 µM
same,GI50,[31],2.75 µM
same,TGI,[31]; read-out: pTGI (converted),9.12 µM
same,GI50,[32],44.7 µM
same,GI50,[33],6.92 µM
same,GI50,[34],3.63 µM
same,growth at 10 µM,[35],37%
same,GI50,[36],14.1 µM
same,TGI,[36]; read-out: pTGI (converted),58.9 µM
same,growth at 10 µM,[37],-44%
same,GI50,[38],20 µM
same,growth at 10 µM,[39],44%
same,GI50,[40],3.8 µM
